Laboratory results as given in ChEMBL document CHEMBL1146386, “Design, synthesis, and preliminary in vitro and in silico antiviral activity of [4,7]phenantrolines and 1-oxo-1,4-dihydro-[4,7]phenantrolines against single-stranded positive-sense RNA genome viruses” (Bioorg Med Chem, 2007).
Activity calls are given as the source filed them. No cut-off for these calls is given here.

Legend:
[1] = Cytotoxicity against human MT4 cells after 96 hrs by MTT method; assay type: cell-based
Summary of the method: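 Exponentially growing MT-4 cells (CD4+ T-cells carrying integrated HTLV-1) seeded at 1×10^5 cells/mL in RPMI-1640 with 10% FCS, penicillin and streptomycin, with or without serial compound dilutions; 96 h at 37 °C, humidified 5% CO2. Viability by MTT; value = concentration reducing proliferation by 50%, untreated controls undergoing at least three rounds of multiplication.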

[2] = Cytotoxicity against BHK1 cells after 48 to 120 hrs by MTT method; assay type: cell-based, Mesocricetus auratus; settings: hamster
Summary of the method: (§1)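 Cells placed in maintenance medium at initial 1×10^6 (BHK) or 6×10^5 (MDBK) cells/mL, with or without serial compound dilutions, run in parallel with antiviral tests. Viability by MTT after 48–120 h at 37 °C, humidified 5% CO2; CC50 = concentration reducing mock-infected cell viability by 50%; mean of three determinations.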

Coxsackievirus B2 = assay: Antiviral activity against CVB2 in Vero 76 cells after 3 days by plaque reduction assay; assay type: functional, organism-based; settings: Enterovirus B, 72 h
Summary of the method: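 Vero 76 cells seeded 2×10^5 cells/well, confluent overnight; infected to give 50-100 PFU/well; unadsorbed virus removed, then DMEM with 1% inactivated FCS and 0.75% methyl cellulose ± serial dilutions added. After 3 days at 37 °C, fixed and stained with 50% ethanol/0.8% crystal violet in PBS; plaques counted; EC50 by linear regression.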

Yellow fever virus = assay: Antiviral activity against YFV in BHK1 cells assessed as inhibition of virus-induced cytopathogenicity after 2 to 3 days by MTT method; assay type: functional, organism-based
[3] = Cytotoxicity against Vero 76 cells after 48 to 120 hrs by MTT method; assay type: cell-based; settings: chlorocebus sabaeus
Enterovirus C = assay: Antiviral activity against Poliovirus Sb1 in Vero 76 cells after 2 days by plaque reduction assay; assay type: functional, organism-based; settings: 48 h
Summary of the method: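 Vero 76 monolayers (2×10^5 cells/well, grown overnight) infected with Sabin strain at 50-100 PFU/well. Unabsorbed virus removed, then DMEM with 1% inactivated FCS and 0.75% methyl cellulose added, with or without serial compound dilutions (100 mM DMSO stock diluted in medium). Held 2 days at 37 °C, then fixed and stained with ethanol/crystal violet and plaques counted. EC50 (50% plaque reduction) by linear regression; mean of three determinations.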

[4] = Cytotoxicity against MDBK cells after 48 to 120 hrs by MTT method; assay type: cell-based, Bos taurus; settings: cattle; summary of the method: as §1
Reovirus sp. = assay: Antiviral activity against Reovirus; assay type: functional, organism-based
[5] = test system: Vesicular stomatitis virus; assay: Antiviral activity against VSV; assay type: functional, organism-based
[6] = test system: Human immunodeficiency virus 1; assay: Antiviral activity against HIV1 in MT4 cells by plaque reduction assay; assay type: functional, organism-based; settings: Human immunodeficiency virus 1, MT4
[7] = test system: Respiratory syncytial virus; assay: Antiviral activity against RSV; assay type: functional, organism-based
[8] = test system: Bovine viral diarrhea virus 1; assay: Antiviral activity against BVDV in MDBK cells assessed as inhibition of virus-induced cytopathogenicity after 2 to 3 days by MTT method; assay type: functional, organism-based; settings: Bovine viral diarrhea virus isolates and strains
Summary of the method: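 MDBK cells seeded 2.5×10^4 cells/well, grown overnight to confluence at 37 °C, 5% CO2; infected at moi 0.01 in serum-free medium; after 1 h, MEM Earle's with 1% inactivated FCS ± serial compound dilutions (DMSO stock diluted in medium) added. Viability read by MTT after 2-3 days at 37 °C; EC50 = 50% protection from cytopathogenicity; mean of three determinations.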

SMILES | CC50 at 96 h [1] [µM] | CC50 [2] [µM] | EC50 (Coxsackievirus B2) [µM] | EC50 (Yellow fever virus) [µM] | CC50 [3] [µM] | EC50 (Enterovirus C) [µM] | CC50 [4] [µM] | Activity (Reovirus sp.) | Activity [5] | EC50 [6] [µM] | Activity [7] | EC50 [8] [µM]
O=c1cc[nH]c2ccc3ncccc3c12 | > 100 | 66 | > 100 | > 66 | > 100 | > 100 | > 100 | inactive | inactive | > 100 | inactive | 95
CC(=O)Nc1ccnc2c(Cl)c(Cl)c3ncccc3c12 | 13 | 18 | 2 | > 18 | 50 | 21 | 32 | inactive | inactive | > 13 | inactive | 22
Clc1c(Cl)c2ncccc2c2cccnc12 | 24 | > 100 | 11 | > 100 | 25 | 6 | > 100 | inactive | inactive | > 24 | inactive | 16
O=C(O)c1c[nH]c2c(Cl)c(Cl)c3ncccc3c2c1=O | > 100 | 23 | > 100 | > 23 | 100 | 85 | > 100 | inactive | inactive | > 100 | inactive | > 100
CCOC(=O)c1c[nH]c2c(Cl)c(Cl)c3ncccc3c2c1=O | 32 | 25 | > 90 | > 25 | 90 | > 90 | > 100 | inactive | inactive | > 32 | inactive | 35
CCOc1ccnc2c(Cl)c(Cl)c3ncccc3c12 | > 100 | 25 | 2 | > 25 | 75 | 11 | 64 | inactive | inactive | > 100 | inactive | 25
c1cnc2ccc3ncccc3c2c1 | 61 | > 100 | > 80 | > 100 | 80 | > 80 | > 100 | inactive | inactive | > 61 | inactive | 17
Nc1ccnc2c(Cl)c(Cl)c3ncccc3c12 | 7.2 | 11 | 2 | > 11 | 40 | 14 | 24 | inactive | inactive | > 7.2 | inactive | ≥ 24
CCOc1ccnc2ccc3ncccc3c12 | 56 | 35 | 5 | > 35 | 80 | 17 | 64 | inactive | inactive | > 56 | inactive | 6
Nc1ccnc2ccc3ncccc3c12 | 50 | > 100 | > 90 | > 100 | 90 | > 90 | 63 | inactive | inactive | > 50 | inactive | 9
Clc1c(Cl)c2nccc(Cl)c2c2cccnc12 | 6.4 | > 100 | > 100 | > 100 | > 100 | > 100 | 54 | inactive | inactive | > 6.4 | inactive | > 54
O=c1cc[nH]c2c(Cl)c(Cl)c3ncccc3c12 | 47 | > 100 | > 80 | > 100 | 80 | > 80 | > 100 | inactive | inactive | > 47 | inactive | 16
